ChEMBL document CHEMBL1687722, “Mode of action of Ranbezolid against staphylococci and structural modeling studies of its interaction with ribosomes” (Antimicrob Agents Chemother, 2009)
≈ marks a conversion by molar mass, not a printed value. Calls of active or inactive are those of the source. No cut-off for these calls is given here.

Experiments:
[1] = test system: Staphylococcus aureus; experiment: Induction of bacterial membrane damage in Staphylococcus aureus ATCC 25923 at 15 uM by BacLight assay; assay type: functional
In short: (§1)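 Mid-log cells (overnight MHB culture at 37°C, diluted 1:100, grown to OD600 0.5–0.6) washed in water, diluted 1:20 into water containing compound, shaken 15–30 min at room temperature (25°C). Washed, adjusted to OD670 0.325, stained with BacLight reagent (3 µl/ml) for 15 min in the dark. Syto 9 (480/500 nm)/propidium iodide (490/635 nm) fluorescence ratio expressed versus control; <40% of control indicates membrane damage.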

[2] = test system: Staphylococcus epidermidis; experiment: Induction of bacterial membrane damage in Staphylococcus epidermidis ATCC 23760 at 15 uM by BacLight assay; assay type: functional; in short: as §1
[3] = test system: Staphylococcus aureus; experiment: Induction of bacterial membrane damage in Staphylococcus aureus ATCC 25923 at 100 uM by BacLight assay; assay type: functional; in short: as §1
[4] = test system: Staphylococcus epidermidis; experiment: Induction of bacterial membrane damage in Staphylococcus epidermidis ATCC 23760 at 100 uM by BacLight assay; assay type: functional; in short: as §1
[5] = test system: Staphylococcus aureus; experiment: Antimicrobial activity against Staphylococcus aureus ATCC 25923 by microdilution method; assay type: functional
[6] = test system: Staphylococcus epidermidis; experiment: Antimicrobial activity against Staphylococcus epidermidis ATCC 23760 by microdilution method; assay type: functional
In short: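 MIC determined by broth microdilution in the course of the macromolecular synthesis work; cultures grown in Mueller-Hinton broth.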

[7] = test system: Staphylococcus aureus; experiment: Inhibition of protein synthesis in Staphylococcus aureus ATCC 25923 assessed as incorporation of [14C]isoleucine at 1 ug/ml by liquid scintillation counter; assay type: functional, organism-based
In short: (§2)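 Whole-cell macromolecular synthesis. Cells grown in MHB to early log phase (OD600 0.3) were given a labelled precursor: [3H]thymidine, [3H]uridine or [3H]N-acetylglucosamine at 1 µCi/ml, or [14C]isoleucine or [14C]acetate at 0.1 µCi/ml. Drug was added 5 min later. Macromolecules were precipitated with ice-cold TCA (5% final), filtered, dried overnight at 37°C and counted by scintillation. A pathway-specific antibiotic was run as positive control.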

[8] = test system: Staphylococcus epidermidis; experiment: Inhibition of protein synthesis in Staphylococcus epidermidis ATCC 23760 assessed as incorporation of [14C]isoleucine at 1 ug/ml by liquid scintillation counter; assay type: functional, organism-based; in short: as §2
[9] = test system: Staphylococcus aureus; experiment: Inhibition of DNA synthesis in Staphylococcus aureus ATCC 25923 assessed as incorporation of [3H]thymidine at 1 ug/ml by liquid scintillation counter; assay type: functional, organism-based; in short: as §2
[10] = test system: Staphylococcus epidermidis; experiment: Inhibition of DNA synthesis in Staphylococcus epidermidis ATCC 23760 assessed as incorporation of [3H]thymidine at 1 ug/ml by liquid scintillation counter; assay type: functional, organism-based; in short: as §2
[11] = test system: Staphylococcus aureus; experiment: Inhibition of RNA synthesis in Staphylococcus aureus ATCC 25923 assessed as incorporation of [3H]uridine at 1 ug/ml by liquid scintillation counter; assay type: functional, organism-based; in short: as §2
[12] = test system: Staphylococcus epidermidis; experiment: Inhibition of RNA synthesis in Staphylococcus epidermidis ATCC 23760 assessed as incorporation of [3H]uridine at 1 ug/ml by liquid scintillation counter; assay type: functional, organism-based; in short: as §2
[13] = test system: Staphylococcus epidermidis; experiment: Inhibition of cell wall synthesis in Staphylococcus epidermidis ATCC 23760 assessed as incorporation of [3H]N-acetylglucosamine at 1 ug/ml after 60 mins by liquid scintillation counter; assay type: functional, organism-based; in short: as §2
[14] = test system: Staphylococcus epidermidis; experiment: Inhibition of lipid synthesis in Staphylococcus epidermidis ATCC 23760 assessed as incorporation of [14C]acetate at 1 ug/ml after 60 mins by liquid scintillation counter; assay type: functional, organism-based; in short: as §2
[15] = test system: Staphylococcus aureus; experiment: Bacteriostatic activity against Staphylococcus aureus ATCC 25923 at 8 times MIC after 30 hrs by time-kill analysis; assay type: functional, organism-based
[16] = test system: Staphylococcus aureus; experiment: Bactericidal activity against Staphylococcus aureus ATCC 25923 at 16 ug/ml by time-kill analysis; assay type: functional, organism-based
[17] = test system: Staphylococcus epidermidis; experiment: Bactericidal activity against Staphylococcus epidermidis ATCC 23760 by time-kill analysis; assay type: functional
[18] = test system: Staphylococcus epidermidis; experiment: Bactericidal activity against Staphylococcus epidermidis ATCC 23760 at 8 ug/ml after 4 hrs by time-kill analysis; assay type: functional, organism-based
[19] = test system: Staphylococcus epidermidis; experiment: Bactericidal activity against Staphylococcus epidermidis ATCC 23760 at 4 ug/ml after 6 hrs by time-kill analysis; assay type: functional, organism-based
[20] = test system: Staphylococcus aureus; experiment: Induction of bacterial membrane damage in Staphylococcus aureus ATCC 25923 at 4 ug/mL by BacLight assay; assay type: functional, organism-based
In short: (§3)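 BacLight membrane integrity. Mid-log MHB cultures (OD600 0.5–0.6) were washed and resuspended in water, then exposed to drug at 1–8 µg/ml for 15–30 min at room temperature (25°C) with shaking. Cells were washed, set to OD670 0.325 and stained with Syto 9/propidium iodide for 15 min in the dark. The Syto 9 (480/500 nm) to PI (490/635 nm) fluorescence ratio was compared with untreated controls. Valinomycin and CCCP served as positive controls.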

[21] = test system: Staphylococcus epidermidis; experiment: Induction of bacterial membrane damage in Staphylococcus epidermidis ATCC 23760 at 4 ug/mL by BacLight assay; assay type: functional, organism-based; in short: as §3
[22] = Inhibition of ribosomal activity in Escherichia coli S30 by coupled transcription/translation assay; assay type: subcellular, Ribosome
In short: (§4)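 Cell-free coupled transcription/translation of a luciferase gene, using E. coli S30 extract (bacterial) or a TNT kit (mammalian ribosomes). Percent inhibition of luciferase activity across a range of drug concentrations was calculated relative to the no-drug control.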

[23] = test system: Ribosome; experiment: Inhibition of mammalian ribosomal activity by coupled transcription/translation assay; assay type: subcellular; in short: as §4
[24] = Ratio of IC50 for mammalian ribosomal activity to ribosomal activity in Escherichia coli S30 by coupled transcription/translation assay; assay type: subcellular; conditions: Ribosome
[25] = test system: Staphylococcus epidermidis; experiment: Induction of bacterial membrane damage in Staphylococcus epidermidis ATCC 23760 at 2 to 8 ug/mL by BacLight assay; assay type: functional, organism-based; in short: as §3
[26] = test system: Staphylococcus epidermidis; experiment: Induction of bacterial membrane damage in Staphylococcus epidermidis ATCC 23760 at 2 ug/mL by BacLight assay relative to untreated control; assay type: functional; in short: as §3
[27] = test system: Staphylococcus epidermidis; experiment: Induction of bacterial membrane damage in Staphylococcus epidermidis ATCC 23760 at 1 ug/mL by BacLight assay relative to untreated control; assay type: functional, organism-based; in short: as §3
[28] = test system: Staphylococcus aureus; experiment: Inhibition of protein synthesis in Staphylococcus aureus ATCC 25923 assessed as incorporation of [14C]isoleucine at 2 ug/ml by liquid scintillation counter; assay type: functional, organism-based; in short: as §2
[29] = test system: Staphylococcus epidermidis; experiment: Inhibition of protein synthesis in Staphylococcus epidermidis ATCC 23760 assessed as incorporation of [14C]isoleucine at 2 ug/ml by liquid scintillation counter; assay type: functional, organism-based; in short: as §2
[30] = test system: Staphylococcus aureus; experiment: Inhibition of DNA synthesis in Staphylococcus aureus ATCC 25923 assessed as incorporation of [3H]thymidine at 2 ug/ml by liquid scintillation counter; assay type: functional, organism-based; in short: as §2
[31] = test system: Staphylococcus epidermidis; experiment: Inhibition of DNA synthesis in Staphylococcus epidermidis ATCC 23760 assessed as incorporation of [3H]thymidine at 2 ug/ml by liquid scintillation counter; assay type: functional, organism-based; in short: as §2
[32] = test system: Staphylococcus aureus; experiment: Inhibition of RNA synthesis in Staphylococcus aureus ATCC 25923 assessed as incorporation of [3H]uridine at 2 ug/ml by liquid scintillation counter; assay type: functional, organism-based; in short: as §2
[33] = test system: Staphylococcus epidermidis; experiment: Inhibition of RNA synthesis in Staphylococcus epidermidis ATCC 23760 assessed as incorporation of [3H]uridine at 2 ug/ml by liquid scintillation counter; assay type: functional, organism-based; in short: as §2
[34] = test system: Staphylococcus epidermidis; experiment: Inhibition of cell wall synthesis in Staphylococcus epidermidis ATCC 23760 assessed as incorporation of [3H]N-acetylglucosamine at 2 ug/ml after 60 mins by liquid scintillation counter; assay type: functional, organism-based; in short: as §2
[35] = test system: Staphylococcus epidermidis; experiment: Inhibition of lipid synthesis in Staphylococcus epidermidis ATCC 23760 assessed as incorporation of [14C]acetate at 2 ug/ml after 60 mins by liquid scintillation counter; assay type: functional, organism-based; in short: as §2
[36] = test system: Staphylococcus epidermidis; experiment: Bacteriostatic activity against Staphylococcus epidermidis ATCC 23760 at 4 X MIC after 24 hrs by time-kill analysis; assay type: functional, organism-based

N#CC(C#N)=NNc1cccc(Cl)c1 [CARBONYL CYANIDE M-CHLOROPHENYLHYDRAZONE]
Activity [1]: <40% | Activity [2]: <40%

CC(C)[C@@H]1NC(=O)[C@H](C)OC(=O)[C@@H](C(C)C)NC(=O)[C@@H](C(C)C)OC(=O)[C@H](C(C)C)NC(=O)[C@H](C)OC(=O)[C@@H](C(C)C)NC(=O)[C@@H](C(C)C)OC(=O)[C@H](C(C)C)NC(=O)[C@H](C)OC(=O)[C@@H](C(C)C)NC(=O)[C@@H](C(C)C)OC1=O [VALINOMYCIN]
Activity [3]: <40% | Activity [4]: <40%

CC(=O)NC[C@H]1CN(c2ccc(N3CCN(Cc4ccc([N+](=O)[O-])o4)CC3)c(F)c2)C(=O)O1 [RANBEZOLID]
MIC [5]: 1 µg/mL (≈ 2.17 µM) | MIC [6]: 1 µg/mL (≈ 2.17 µM) | inhibition [7]: Active | inhibition [8]: Active | inhibition [9]: inactive | inhibition [10]: inactive | inhibition [11]: inactive | inhibition [12]: inactive | inhibition [13]: Active | inhibition [14]: Active | Activity [15]: Active | Activity [16]: Active | Activity [17]: 99.9% | Activity [18]: Active | Activity [19]: Active | Activity [20]: inactive | Activity [21]: Active | IC50 [22]: 0.017 mM | IC50 [23]: 14.7 mM | Ratio [24]: 865 | Activity [25]: Active | Activity [26]: 50% | Activity [27]: inactive

CC(=O)NC[C@H]1CN(c2ccc(N3CCOCC3)c(F)c2)C(=O)O1 [LINEZOLID]
MIC [6]: 2 µg/mL (≈ 5.93 µM) | inhibition [28]: Active | inhibition [29]: Active | inhibition [30]: inactive | inhibition [31]: inactive | inhibition [32]: inactive | inhibition [33]: inactive | inhibition [34]: Active | inhibition [35]: Active | Activity [15]: Active | Activity [36]: Active | Activity [20]: inactive | Activity [21]: inactive | IC50 [22]: 0.1 mM | IC50 [23]: 11.9 mM
